# According to ChEMBL document CHEMBL1147094, “Novel in vivo model for the study of human immunodeficiency virus type 1 transcription inhibitors: evaluation of new 6-desfluoroquinolone derivatives” (Antimicrob Agents Chemother, 2007):
# Active and inactive are the calls of the source. No cut-off for these calls is given here.
# Legend:
# [1] = system: Human immunodeficiency virus 1; test: Antiviral activity against HIV1 BaL chronically infected human M/M cells; assay type: functional, organism-based; conditions: Human immunodeficiency virus 1, BaL
# [2] = system: Human immunodeficiency virus 1; test: Antiviral activity against human TNF alpha-stimulated HIV1 expression in latently HIV1 infected OM10.1 cells assessed as inhibition of viral p24 production; assay type: functional, organism-based
# [3] = system: Human immunodeficiency virus 1; test: Antiviral activity against HIV1 BaL acutely infected human M/M cells; assay type: functional, organism-based; conditions: Human immunodeficiency virus 1, BaL
# [4] = system: Human immunodeficiency virus 1; test: Antiviral activity against human PMA-stimulated HIV1 expression in latently HIV1 infected U1 cells assessed as inhibition of viral p24 production; assay type: functional, organism-based
# [5] = system: Human immunodeficiency virus 1; test: Antiviral activity against latently HIV1 infected OM10.1 cells assessed as inhibition of viral p24 antigen production; assay type: functional, organism-based
# [6] = system: Human immunodeficiency virus 1; test: Antiviral activity against human TNF-alpha stimulated HIV1 expression in latently HIV1 infected OM10.1 cells assessed as inhibition of viral mRNA production; assay type: functional, organism-based
# [7] = system: Human immunodeficiency virus 1; test: Antiviral activity against human PMA-stimulated HIV1 expression in latently HIV1 infected OM10.1 cells assessed as inhibition of viral p24 production; assay type: functional, organism-based
# [8] = system: Human immunodeficiency virus 1; test: Antiviral activity against human TNF-alpha stimulated HIV1 expression in latently HIV1 infected U1 cells assessed as decrease in mRNA production; assay type: functional, organism-based
# [9] = system: Human immunodeficiency virus 1; test: Antiviral activity against PMA stimulated HIV1 expression in latently HIV1 infected OM10.1 cells assessed as inhibition of viral mRNA production; assay type: functional, organism-based
# [10] = Cytotoxicity against latently HIV1 infected OM10.1 cells by MTT method; assay type: cell-based; conditions: human, OM10.1 cells latently infected with HIV-1
# Summary of the method: (§1)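 OM-10.1 cells at 500,000 cells/ml were exposed to compound for 2 h, then stimulated with 1 ng/ml hTNF-α or 0.02 µM PMA for 2 days at 37°C. Viability was read by MTT staining. The selectivity index is CC50 from MTT divided by EC50 from p24 ELISA run in the same cultures.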
# [11] = system: Human immunodeficiency virus 1; test: Inhibition of viral reactivation in SCID mouse inoculated with HIV1 infected OM10.1 cells at 50 mg/kg, ip for 3 days prior to hTNF alpha administration assessed as viral loads after 18 hrs; assay type: functional, organism-based; parameters: dose 50 mg/kg
# [12] = Selectivity index, CC50 for OM10.1 cells to EC50 for HIV1 infected OM10.1 cells; assay type: functional; summary of the method: as §1
# [13] = system: Human immunodeficiency virus 1; test: Antiviral activity against human PMA stimulated HIV1 expression in latently HIV1 infected U1 cells assessed as decrease in mRNA production; assay type: functional, organism-based
# [14] = system: Human immunodeficiency virus 1; test: Antiviral activity against latently HIV1 infected U1 cells assessed as inhibition of viral p24 antigen production; assay type: functional, organism-based
# [15] = system: Human immunodeficiency virus 1; test: Antiviral activity against human TNF alpha-stimulated HIV1 expression in latently HIV1 infected U1 cells assessed as inhibition of viral p24 production; assay type: functional, organism-based
EC50 [1],EC90 [1],EC50 [2],EC50 [3],EC90 [3],IC50 [6],EC50 [7],IC50 [9],Compound,Activity [4],Activity [5],Activity [8],CC50 [10],Activity [11],Ratio CC50/EC50 [12],Activity [13],Activity [14],Activity [15]
0.05 µg/mL,1 µg/mL,0.054 µg/mL,0.05 µg/mL,1 µg/mL,0.067 µg/mL,0.039 µg/mL,0.032 µg/mL,Cn1cc(C(=O)O)c(=O)c2ccc(N3CCN(c4cccc(C(F)(F)F)c4)CC3)cc21,Dose-dependent effect,Dose-dependent effect,Dose-dependent effect,5 µg/mL,Active,125,Dose-dependent effect,Dose-dependent effect,Dose-dependent effect
0.011 µg/mL,0.16 µg/mL,0.045 µg/mL,0.025 µg/mL,0.2 µg/mL,0.06 µg/mL,0.04 µg/mL,0.04 µg/mL,Cn1cc(C(=O)O)c(=O)c2ccc(N3CCN(c4nc5ccccc5s4)CC3)cc21,Dose-dependent effect,Dose-dependent effect,Dose-dependent effect,5 µg/mL,Active,125,Dose-dependent effect,Dose-dependent effect,Dose-dependent effect
